This note sets out measurements from ChEMBL document CHEMBL1806465, “Synthesis and biological evaluation of 4-nitro-substituted 1,3-diaryltriazenes as a novel class of potent antitumor agents” (Eur J Med Chem, 2011).

Data set [1] relates to HeLa. As to the kind of experiment: Cytotoxicity against human HeLa cells after 72 hrs by MTT assay. The class given is functional, cell-based. On the technique in general: Tetrazolium assays rely on reduction of a dye to a coloured formazan, in cell work by metabolically active cells.
The nature of data set [2]: Therapeutic index, ratio IC50 for human HeLa cells to IC50 for normal human fibroblasts. The class given is cell-based. As to conditions: HeLa cells versus normal human fibroblasts, read-out: Ratio IC50. The gist of the method: (§1)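 IC50 values came from an MTT assay. Cells were seeded at 3000 per well and dosed the next day, with each concentration in quadruplicate. After 72 h at 37 °C, MTT (20 µg/well) was added for 4 h; formazan was dissolved in DMSO and read at 545 nm. Each experiment was done three times. Normal skin fibroblasts were used at 32 and 36 population doublings. T.I. = tumor-cell IC50 / fibroblast IC50.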

Data set [3] in a line: Therapeutic index, ratio IC50 for cisplatin-resistant human CA3ST cells to IC50 for normal human fibroblasts. The class given is cell-based. The following applies: read-out: Ratio IC50. The gist of the method: as §1
Data set [4] is described as follows: Therapeutic index, ratio IC50 for human SW480 cells to IC50 for normal human fibroblasts. The class given is cell-based. As to conditions: SW480 cells versus normal human fibroblasts, read-out: Ratio IC50. The gist of the method: as §1
The next data set has as its system Nucleic Acid. As to the kind of experiment: Binding affinity to calf thymus DNA assessed as change in melting temperature at compound to DNA ratio of 0.3. The class given is nucleic-acid assay. As to conditions: Bos taurus. The gist of the method:
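ct-DNA sonicated, filtered, in Na-cacodylate buffer pH 7, I = 0.05 mol dm-3, 2 x 10^-5 mol dm-3 (as phosphate, ε260 = 6600); compound/DNA ratio 0.3. Absorbance at 260 nm followed versus temperature, compound absorbance subtracted, curves normalized. Tm taken from first-derivative maximum, confirmed by tangent method; ΔTm = Tm(complex) − Tm(free DNA), mean of ≥2 runs, error ±0.5 °C.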

Data set [5] relates to HeLa. Nature of the data set: Cell cycle arrest in human HeLa cells assessed as accumulation at G0/G1 phase at 7 uM after 24 hrs by propidium iodide staining -based flow cytometry (reference value: 60.6 %). The class given is functional. The gist of the method:
(§2)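 HeLa seeded at 100 000 cells/well, treated next day with 0.78, 7 or 21 µM for 24, 48 or 72 h. Adherent plus floating cells collected, PBS-washed, fixed overnight in 70% ethanol at −20 °C, RNase A 30 µg/ml 1 h RT, propidium iodide 16.7 µg/ml 30 min dark; DNA content by flow cytometry, phase percentages including subG1 reported.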
In general terms: Flow cytometry measures light scatter and fluorescence of single cells or particles in a stream.

Data set [6] relates to HeLa. As to the kind of experiment: Cell cycle arrest in human HeLa cells assessed as accumulation at S phase at 0.78 uM after 24 hrs by propidium iodide staining -based flow cytometry (reference value: 27.7 %). The class given is functional. The gist of the method: as §2
The subject of data set [7] is HeLa. Nature of the data set: Cell cycle arrest in human HeLa cells assessed as accumulation at S phase at 7 uM after 24 hrs by propidium iodide staining -based flow cytometry (reference value: 27.7 %). The class given is functional. The gist of the method: as §2
Data set [8] deals with HeLa. Nature of the data set: Cell cycle arrest in human HeLa cells assessed as accumulation at G2/M phase at 21 uM after 24 hrs by propidium iodide staining -based flow cytometry (reference value: 11.7 %). The class given is functional. The gist of the method: as §2
For data set [9], the system named is HeLa. Nature of the data set: Cell cycle arrest in human HeLa cells assessed as accumulation at G0/G1 phase at 7 uM after 48 hrs by propidium iodide staining -based flow cytometry (reference value: 63.8 %). The class given is functional. The gist of the method:
as §2

The subject of data set [10] is HeLa. As to the kind of experiment: Cell cycle arrest in human HeLa cells assessed as accumulation at G0/G1 phase at 21 uM after 48 hrs by propidium iodide staining -based flow cytometry (reference value: 63.8 %). The class given is functional. The gist of the method: as §2
The subject of data set [11] is HeLa. Nature of the data set: Cell cycle arrest in human HeLa cells assessed as accumulation at S phase at 21 uM after 72 hrs by propidium iodide staining -based flow cytometry (reference value: 23.5 %). The class given is functional. The gist of the method:
as §2

Data set [12] deals with HeLa. As to the kind of experiment: Cell cycle arrest in human HeLa cells assessed as accumulation at S phase at 0.78 uM after 72 hrs by propidium iodide staining -based flow cytometry (reference value: 23.5 %). The class given is functional. The gist of the method:
as §2

Data set [13] deals with HeLa. Nature of the data set: Cell cycle arrest in human HeLa cells assessed as accumulation at G2/M phase at 0.78 uM after 72 hrs by propidium iodide staining -based flow cytometry (reference value: 9.7 %). The class given is functional. The gist of the method: as §2
Data set [14] deals with HeLa. As to the kind of experiment: Cell cycle arrest in human HeLa cells assessed as accumulation at G2/M phase at 7 uM after 72 hrs by propidium iodide staining -based flow cytometry (reference value: 9.7 %). The class given is functional. The gist of the method: as §2
For data set [15], the system named is HeLa. Nature of the data set: Cell cycle arrest in human HeLa cells assessed as accumulation at subG1 phase at 0.78 uM after 72 hrs by propidium iodide staining -based flow cytometry (reference value: 7.2 %). The class given is functional. The gist of the method: as §2
Data set [16] relates to HeLa. Nature of the data set: Cell cycle arrest in human HeLa cells assessed as accumulation at subG1 phase at 21 uM after 72 hrs by propidium iodide staining -based flow cytometry (reference value: 7.2 %). The class given is functional. The gist of the method: as §2
Data set [17] relates to HeLa. Nature of the data set: Induction of reactive oxygen species generation in human HeLa cells at 7 uM after 6 hrs by FACS analysis. The class given is functional, cell-based. The gist of the method: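 Logarithmically growing HeLa cells were preloaded with 10 µM CM-H2DCFDA for 1 h. They were then exposed to 7, 20 or 40 µM for 8 h, or to 7 µM for 2, 4 or 6 h. Cells were trypsinized, fixed in cold 80% methanol, resuspended in PBS and read for fluorescence by flow cytometry. The positive control was 0.01% H2O2 for 30 min.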

The test system of data set [18] is HeLa. As to the kind of experiment: Induction of CHOP expression in human HeLa cells at 0.09 to 7 uM after 48 hrs by Western blot analysis. The class given is functional, cell-based. The gist of the method: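 Log-phase HeLa exposed to a concentration series for 48 h, or to 7 µM over a time course. Extracts resolved on 10% SDS gels, blotted to nitrocellulose, blocked 5% milk; anti-CHOP 1:1000 in 5% BSA overnight at 4 °C, HRP secondary 1:5000 2 h RT, ECL detection; ERK2 reprobe as loading control.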
(In general: In western blotting, separated proteins are transferred to a membrane and probed.)

Data set [19] deals with HeLa. Nature of the data set: Induction of Grp78 expression in human HeLa cells at 0.09 to 7 uM after 48 hrs by Western blot analysis. The class given is functional, cell-based. The gist of the method:
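Logarithmically growing HeLa cells were exposed to varying concentrations for 48 h, or to 7 µM for varying times. Cell extracts were run on 10% SDS gels and transferred to nitrocellulose. Membranes were blocked in 5% milk and probed with anti-Grp78 (1:1000, overnight, 4 °C), then an HRP secondary (1:5000, 2 h, RT). Detection was by ECL, with ERK2 reprobing as the loading control.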

Data set [20] deals with HeLa. As to the kind of experiment: Induction of apoptotis in human HeLa cells assessed as morphological changes at 7 uM after 48 hrs by acridine orange and […] staining based epifluorescent microscopic analysis. The class given is functional, cell-based. The gist of the method:
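After 48 h at 7 µM, adherent and floating HeLa cells were pooled and resuspended in medium. AO (15 µg/mL stock) and EtBr (50 µg/mL stock) were added. Under epifluorescence, apoptosis was scored from condensed chromatin and apoptotic bodies, which distinguish it from necrosis.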

Data set [21] deals with HeLa. Nature of the data set: Induction of apoptotis in human HeLa cells assessed as cleavage of apoptotic protein PARP at 7 uM after 48 hrs by Western blot analysis. The class given is functional, cell-based. The gist of the method: (§3)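 HeLa cells were treated for 48 h at 7 µM and analysed by Western blot (10% SDS gels, nitrocellulose, HRP secondary, ECL, ERK2 loading control) for cleavage of apoptotic proteins. Antibodies: anti-PARP 1:4000; anti-caspase-3 and anti-caspase-8 1:1000; rabbit polyclonal anti-caspase-9 1:1000.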

Data set [22] has as its system HeLa. As to the kind of experiment: Induction of apoptotis in human HeLa cells assessed as cleavage of procaspase 9 at 7 uM after 48 hrs by Western blot analysis. The class given is functional, cell-based. The gist of the method:
as §3

Data set [23] in a line: Stability of the compound in DMSO after 26.25 hrs by LC/MS/MS analysis in presence of 10% FBS. The class given is physicochemical. The following applies: cattle, DMSO with 10% FBS; read-out: Stability.

Each structure is given as a SMILES string. The source made the active and inactive calls. The calls are words filed in the database; no cut-off is given here.

For orientation: IC50 means the concentration that inhibits the measured activity by half. A high value points to weaker potency in that assay. As to `CC(=O)N(/N=N/c1ccc([N+](=O)[O-])cc1Cl)c1ccc([N+](=O)[O-])cc1Cl`, in the data set on HeLa [1], the IC50 came out at 630 nM. For the same compound, the selectivity ratio in [2] amounted to 0.045; in data set [3], 0.045; in data set [4], 0.038. In the data set on Nucleic Acid, the result was inactive. Also, the Activity was determined as 69.3% in the data set with HeLa [5]; 15.1% in the data set with HeLa [6]; 20.8% with HeLa [7]; 10.5% with HeLa [8]; 76.2% with HeLa [9]; 73% in the data set with HeLa [10]. Besides, the Activity with HeLa [11] worked out at 12.6%; in the data set on HeLa [12], 32.5%; with HeLa [13] it was 8.4%; in the data set on HeLa [14], 7.6%; with HeLa [15], 17.6%; in the data set on HeLa [16] it was 80.2%. Moreover, the result with HeLa [17], in the data set with HeLa [18], with HeLa [19], in the data set on HeLa [20], with HeLa [21] and in the data set on HeLa [22] was Active. Moreover, the remaining at 26.25 h in data set [23] turned out to be 57%.
